Laboratory results: article PMC7744997 (Clinical Infectious Diseases: An Official Publication of …, 2020)

Experiments:
[1] = Safety/tolerability: adverse events in RSV-infected infants; type: in vivo, human
Procedure, shortened: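 Adverse events were recorded over 28 days in infants given oral drug or placebo once daily for 7 days. Events were graded with the DMID Pediatric Toxicity Tables (November 2007), and the investigator judged relatedness to study drug. Events causing rehospitalisation were counted as serious. Vital signs, ECGs and physical examination were also done.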

[2] = system: RSV; assay: RSV RNA viral load from nasal swabs by qRT-PCR in RSV-infected infants; type: in vivo, respiratory syncytial virus
Procedure, shortened: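 Viral load was measured by quantitative real-time RT-PCR on midturbinate nasal swabs, taken over time during 7 days of once-daily oral dosing. After hospital discharge, no samples were taken until the day 7 visit. Results were expressed as median change from baseline.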

CS(=O)(=O)CCCn1c(Cn2c(=O)n(CC(F)(F)F)c3ccncc32)cc2cc(Cl)ccc21 [JNJ-53718678]
SAE bronchiolitis ([1]; 1/12, cohort 1b, mid-dose, 6 mg/kg QD): 8% | Any AE ([1]; All cohorts, n=37): 28 (76) no. (%) | Any AE possibly related to placebo/JNJ-53718678 ([1]; All cohorts, n=37): 11 (30) no. (%) | Any AE probably related to placebo/JNJ-53718678 ([1]; All cohorts, n=37): 1 (3) no. (%) | Any worst grade 1 or 2 AE ([1]; All cohorts, n=37): 28 (76) no. (%) | Any worst grade 3 or 4 AE ([1]; All cohorts, n=37): 1 (3) no. (%) | Soft feces (AE) ([1]; All cohorts, n=37): 7 (19) no. (%) | URTI (AE) ([1]; All cohorts, n=37): 8 (22) no. (%) | Vomiting (AE) ([1]; All cohorts, n=37): 8 (22) no. (%) | Serious AE ([1]; All cohorts, n=37, serious due to rehospitalization, not related to study drug): 2 (5) no. (%) | Any AE ([1]; High (cohorts 1d,2c,3c), n=9): 7 (78) no. (%) | Any AE possibly related to placebo/JNJ-53718678 ([1]; High (cohorts 1d,2c,3c), n=9): 2 (22) no. (%) | Any AE probably related to placebo/JNJ-53718678 ([1]; High (cohorts 1d,2c,3c), n=9): 0 no. (%) | Any worst grade 1 or 2 AE ([1]; High (cohorts 1d,2c,3c), n=9): 7 (78) no. (%) | Any worst grade 3 or 4 AE ([1]; High (cohorts 1d,2c,3c), n=9): 0 no. (%) | Serious AE ([1]; High (cohorts 1d,2c,3c), n=9): 0 no. (%) | Soft feces (AE) ([1]; High (cohorts 1d,2c,3c), n=9): 0 no. (%) | URTI (AE) ([1]; High (cohorts 1d,2c,3c), n=9): 3 (33) no. (%) | Vomiting (AE) ([1]; High (cohorts 1d,2c,3c), n=9): 4 (44) no. (%) | Any AE ([1]; Low (cohorts 1a,2a,3a), n=12): 9 (75) no. (%) | Any AE possibly related to placebo/JNJ-53718678 ([1]; Low (cohorts 1a,2a,3a), n=12): 3 (25) no. (%) | Any AE probably related to placebo/JNJ-53718678 ([1]; Low (cohorts 1a,2a,3a), n=12): 0 no. (%) | Any worst grade 1 or 2 AE ([1]; Low (cohorts 1a,2a,3a), n=12): 9 (75) no. (%) | Any worst grade 3 or 4 AE ([1]; Low (cohorts 1a,2a,3a), n=12): 0 no. (%) | Soft feces (AE) ([1]; Low (cohorts 1a,2a,3a), n=12): 2 (17) no. (%) | URTI (AE) ([1]; Low (cohorts 1a,2a,3a), n=12): 1 (8) no. (%) | Vomiting (AE) ([1]; Low (cohorts 1a,2a,3a), n=12): 0 no. (%) | Any AE ([1]; Mid (cohorts 1b,2b,3b), n=12): 10 (83) no. (%) | Any AE possibly related to placebo/JNJ-53718678 ([1]; Mid (cohorts 1b,2b,3b), n=12): 4 (33) no. (%) | Any AE probably related to placebo/JNJ-53718678 ([1]; Mid (cohorts 1b,2b,3b), n=12): 1 (8) no. (%) | Any worst grade 1 or 2 AE ([1]; Mid (cohorts 1b,2b,3b), n=12): 10 (83) no. (%) | Any worst grade 3 or 4 AE ([1]; Mid (cohorts 1b,2b,3b), n=12): 1 (8) no. (%) | Soft feces (AE) ([1]; Mid (cohorts 1b,2b,3b), n=12): 3 (25) no. (%) | URTI (AE) ([1]; Mid (cohorts 1b,2b,3b), n=12): 4 (33) no. (%) | Vomiting (AE) ([1]; Mid (cohorts 1b,2b,3b), n=12): 3 (25) no. (%) | Any AE ([1]; Mid-high (cohort 1c), n=4): 2 (50) no. (%) | Any AE possibly related to placebo/JNJ-53718678 ([1]; Mid-high (cohort 1c), n=4): 2 (50) no. (%) | Any AE probably related to placebo/JNJ-53718678 ([1]; Mid-high (cohort 1c), n=4): 0 no. (%) | Any worst grade 1 or 2 AE ([1]; Mid-high (cohort 1c), n=4): 2 (50) no. (%) | Any worst grade 3 or 4 AE ([1]; Mid-high (cohort 1c), n=4): 0 no. (%) | Serious AE ([1]; Mid-high (cohort 1c), n=4): 0 no. (%) | Soft feces (AE) ([1]; Mid-high (cohort 1c), n=4): 2 (50) no. (%) | URTI (AE) ([1]; Mid-high (cohort 1c), n=4): 0 no. (%) | Vomiting (AE) ([1]; Mid-high (cohort 1c), n=4): 1 (25) no. (%) | Patients with AEs considered at least possibly related to JNJ-8678 ([1]; all JNJ-8678, 11/37): 30% | Grade 3 AEs (bronchiolitis, reported as serious AE), number ([1]; all JNJ-8678, n=37): 1 | Tolerability in RSV-infected infants ([1]; oral, once daily for 7 days): well tolerated | Deaths, grade 4 AEs, AEs leading to discontinuation ([1]; whole study): No deaths, grade 4 AEs, or AEs leading to study discontinuation or permanent discontinuation of study drug were reported | Dose-response relationship for antiviral effects ([2]; across JNJ-8678 dose levels): no clear dose-response relationship was observed | Reduction in viral load compared with placebo ([2]; all doses combined): greater reduction in viral load with JNJ-8678 than placebo | Median RSV viral load change from baseline ([2]; by day 3, all JNJ-8678 doses combined): −1.98 log10 copies/mL
